Data as given in article PMC4083586 (Biotechnology journal, 2011).

System: porcine parvovirus (PPV)
Assay: PPV removal by peptide-resin columns from 7.5% human blood plasma
Type: binding, porcine parvovirus (PPV) NADL-2 strain
Settings: Figure 3B
Summary of the method: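 Peptides on resin at 0.10 mmol/g dry resin with a four-unit ethylene oxide spacer; 0.5 ml settled resin in PBS per column; acetylated control. About 5 log₁₀ (MTT/ml) PPV was pumped at 0.1 ml/min. Fractions of 0.5 ml (one column volume) were titered by MTT assay on PK-13 cells. Clearance over five column volumes was expressed relative to a reference trimer ligand (100%). Duplicates.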

Substance: YKLKYY
- PPV clearance of the first five column volumes, ranking among ligands: highest virus clearance
